Results: ChEMBL document CHEMBL1134104, “Novel alkylpolyamine analogues that possess both antitrypanosomal and antimicrosporidial activity” (Bioorg Med Chem Lett, 2001)

How the values were obtained:
Encephalitozoon cuniculi [1] = test: In vitro growth inhibitory activity against Encephalitozoon cuniculi grown on RK-13 cells infected as a monolayer; type: functional, organism-based
How it was run: (§1)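 RK-13 monolayers were infected with E. cuniculi, with 50–80% of control cells infected. Compound was added to duplicate wells for 7 days, and drug-containing medium was replaced on days 3 and 6. On day 8, cells were fixed overnight, Giemsa-stained and counted by inverted microscope at 400× in five confluent fields (240 cells/field). Percentage of infected cells was compared with untreated controls. Values came from three to five growth curves.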

Trypanosoma brucei [2] = test: In vitro growth inhibitory activity against Trypanosoma brucei strain LAB110; type: functional, organism-based
Trypanosoma brucei [3] = test: In vitro growth inhibitory activity against Trypanosoma brucei strain K243; type: functional, organism-based
Trypanosoma brucei [4] = test: In vitro growth inhibitory activity against Trypanosoma brucei strain K243 (As-10-3); type: functional, organism-based
Trypanosoma brucei [5] = test: In vitro growth inhibitory activity against Trypanosoma brucei strain K269; type: functional, organism-based
Encephalitozoon cuniculi [6] = test: In vitro growth inhibitory activity against Encephalitozoon cuniculi grown on RK-13 cells infected as a monolayer at concentration of 100 uM; type: functional; how it was run: as §1
Encephalitozoon cuniculi [7] = test: In vitro growth inhibitory activity against Encephalitozoon cuniculi grown on RK-13 cells infected as a monolayer at concentration of 50 uM; type: functional; how it was run: as §1
Encephalitozoon cuniculi [8] = test: In vitro growth inhibitory activity against Encephalitozoon cuniculi grown on RK-13 cells infected as a monolayer at concentration of 250 uM; type: functional; how it was run: as §1
Encephalitozoon cuniculi [9] = test: In vitro growth inhibitory activity against Encephalitozoon cuniculi grown on RK-13 cells infected as a monolayer at concentration of 500 uM; type: functional; how it was run: as §1

IC50 (Trypanosoma brucei [2]) | IC50 (Trypanosoma brucei [3]) | SMILES | IC50 (Encephalitozoon cuniculi [1]) | IC50 (Trypanosoma brucei [4]) | IC50 (Trypanosoma brucei [5]) | inhibition at 100 µM (Encephalitozoon cuniculi [6]) | inhibition at 50 µM (Encephalitozoon cuniculi [7]) | inhibition at 250 µM (Encephalitozoon cuniculi [8]) | inhibition at 500 µM (Encephalitozoon cuniculi [9])
22 µM | 18.5 µM | COc1ccccc1CNCCCNCCCCCCCNCCCNCc1ccccc1OC |  | 5.5 µM | 16.5 µM |  | 100% |  | 
 |  | N[C@@H]1C=C[C@@H](NCCCNCC2CCCC(CNCCCN[C@H]3C=C[C@H](N)C3)C2)C1 (some centres undefined) |  |  |  | 100% |  |  | 
> 100 µM | > 100 µM | CCNCCCNC1C=CC(N)CCC1 (centres undefined) | 36 µM |  |  |  |  |  | 
 |  | C(CNCC1CCC1)CNCC1CCCC(CNCCCNCC2CCC2)C1 (centres undefined) |  |  |  |  |  | 100% | 
 |  | N[C@H]1C=CC(NCCCNCC2CCCCCC2)CCC1 (some centres undefined) |  |  |  | 76% |  |  | 
> 100 µM | > 100 µM | N[C@H]1C=CC(NCCCNCC2CC2)C1 (some centres undefined) | 204 µM |  |  |  |  |  | 
0.31 µM | 0.38 µM | CCNCCCNCCCCCCCNCCCNC[C@@H](C)CC |  | 0.79 µM |  |  |  |  | 
 |  | CC[C@H](C)CNCCCNCCCCCCCNCCCN |  |  |  |  |  |  | 87%
0.031 µM | 0.04 µM | CCC(C)CNCCCNCCCCCCCNCCCNCC(C)CC (centres undefined) |  | 0.165 µM |  |  | 47% |  | 
> 100 µM | > 100 µM | CCNCCCNCC1CCCC(N)CC1 (centres undefined) | 232 µM |  |  |  |  |  | 
> 100 µM | > 100 µM | CCNCCCNCCCNCCCNCC [BIS(ETHYL)NORSPERMINE] |  | > 100 µM | > 100 µM |  |  |  | 

SMILES | IC50 (Trypanosoma brucei [2]) | IC50 (Trypanosoma brucei [3]) | IC50 (Encephalitozoon cuniculi [1]) | IC50 (Trypanosoma brucei [4]) | IC50 (Trypanosoma brucei [5]) | inhibition at 100 µM (Encephalitozoon cuniculi [6]) | inhibition at 50 µM (Encephalitozoon cuniculi [7]) | inhibition at 250 µM (Encephalitozoon cuniculi [8]) | inhibition at 500 µM (Encephalitozoon cuniculi [9])
c1ccc(-c2ccccc2CNCCCNCCCCCCCNCCCNCc2ccccc2-c2ccccc2)cc1 | 0.24 µM | 0.19 µM | 0.47 µM | 0.2 µM | 0.75 µM |  |  |  | 
c1ccc(CNCCCNCC2CCCC(CNCCCNCc3ccccc3)C2)cc1 (centres undefined) | 4.05 µM | 4.15 µM |  | 56 µM | 5.1 µM | 86% |  |  | 
C1CCCC(CNCCCNCC2CCCC(CNCCCNCC3CCCCCC3)C2)CC1 (centres undefined) | 3.25 µM | 14 µM |  | 2.15 µM | 1.71 µM | 100% |  |  | 
C(CNCC1CC1)CNCC1CCCC(CNCCCNCC2CC2)C1 (centres undefined) | 73 µM | 81.5 µM |  | > 100 µM | > 100 µM | 100% |  |  | 
